Data on 3 compounds can be found in ChEMBL document CHEMBL5143722, “Antimicrobial Peptides against Multidrug-Resistant Pseudomonas aeruginosa Biofilm from Cystic Fibrosis Patients” (J Med Chem, 2022).

Calls of active or inactive are those of the source. The calls are words filed in the database; no cut-off is given here.

In test [1] the test system is Pseudomonas aeruginosa. Description: Antibiofilm activity against Pseudomonas aeruginosa clinical isolate 82 in basal medium 2 at 12.5 to 100 uM incubated for 24 hrs by resazurin staining based microtiter plate method. The class given is functional, organism-based. Particulars: dose 12.5-100 µM. (In general: Resazurin is reduced to fluorescent resorufin, in cell work by metabolically active cells.)

The subject of test [2] is Pseudomonas aeruginosa PAO1. Description: Induction of biofilm degradation of Pseudomonas aeruginosa PAO1 in cystic fibrosis patient sputum at 10 uM incubated for 48 hr by resazurin staining based confocal microscopy analysis.
The subject of test [3] is Pseudomonas aeruginosa. Description: Induction of biofilm degradation of Pseudomonas aeruginosa clinical isolate 46 at sub MIC concentration incubated for 1 hr by crystal violet staining analysis. The test is classed as functional. A digest of the protocol:
(§1)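 Bacteria at 1 × 10^6 CFU/mL in BM2 grown static at 37 °C for 24 h to form biofilm. Wells rinsed of unattached cells, then exposed for 1 h to serial peptide dilutions (1.56–50 μM). Washed, stained with 0.1% crystal violet, A590 read. Biomass given as % of untreated biofilm; no-bacteria wells as blanks. At least three biological repeats.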

In test [4] the test system is Pseudomonas aeruginosa. Kind of test: Induction of biofilm degradation of Pseudomonas aeruginosa clinical isolate 99 at sub MIC concentration incubated for 1 hr by crystal violet staining analysis. The test is classed as functional. Summed up: as §1
Test [5] relates to Pseudomonas aeruginosa. Description: Induction of biofilm degradation of Pseudomonas aeruginosa clinical isolate 72 at sub MIC concentration incubated for 1 hr by crystal violet staining analysis. The class given is functional. A digest of the protocol:
as §1

Test [6] relates to Pseudomonas aeruginosa. Description: Induction of biofilm degradation of Pseudomonas aeruginosa clinical isolate 172 at sub MIC concentration incubated for 1 hr by crystal violet staining analysis. The test is classed as functional. Summed up:
as §1

Test [7] concerns Pseudomonas aeruginosa. Description: Induction of biofilm degradation of Pseudomonas aeruginosa clinical isolate 629 at sub MIC concentration incubated for 1 hr by crystal violet staining analysis. The test is classed as functional. A digest of the protocol:
as §1

Test [8] relates to Pseudomonas aeruginosa. Kind of test: Antibiofilm activity against Pseudomonas aeruginosa clinical isolate 46 in basal medium 2 at 12.5 to 100 uM incubated for 24 hrs by resazurin staining based microtiter plate method. The class given is functional, organism-based. Particulars: dose 12.5-100 µM.
The test system of test [9] is Pseudomonas aeruginosa. Description: Induction of biofilm degradation of Pseudomonas aeruginosa clinical isolate 59 at 50 uM incubated for 1 hr by crystal violet staining analysis relative to control. The test is classed as functional. Summed up: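 Inoculum of 1 × 10^6 CFU/mL was grown 24 h at 37 °C without agitation to form biofilm. Wells were rinsed of unattached bacteria and exposed for 1 h to serial peptide dilutions (1.56–50 μM). They were then washed, stained with 0.1% crystal violet, and read at 590 nm with no-bacteria blanks. Biomass is given as % of untreated biofilm.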

For test [10], the system named is Pseudomonas aeruginosa. Description: Antibiofilm activity against Pseudomonas aeruginosa clinical isolate 24 in basal medium 2 at 12.5 to 100 uM incubated for 24 hrs by resazurin staining based microtiter plate method. Conditions: dose 12.5-100 µM. The test is classed as functional, organism-based.
Test [11] concerns Pseudomonas aeruginosa. Kind of test: Drug resistance in Pseudomonas aeruginosa clinical isolate 24 in BM2 medium assessed as fold change in MIC.
Test [12] deals with Pseudomonas aeruginosa. Description: Antibiofilm activity against Pseudomonas aeruginosa clinical isolate 24 assessed as inhibition of biofilm formation at MIC incubated for 24 hrs by crystal violet staining based microtiter plate method. The test is classed as functional, organism-based. A digest of the protocol: (§2)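 Washed overnight cultures in BM2 medium at 1 × 10^6 CFU/mL with 2-fold serial peptide dilutions in a U-bottom 96-well plate. Incubated 24 h at 37 °C without agitation. Unattached cells washed off, then 0.1% crystal violet stain read at 590 nm. No-bacteria blanks. Biomass expressed as % of untreated biofilm. At least three biological repeats.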

Test [13] concerns Pseudomonas aeruginosa. Description: Drug resistance in Pseudomonas aeruginosa PAO1 in BM2 medium assessed as fold change in MIC.
Test [14] has as its system Pseudomonas aeruginosa. Kind of test: Antibiofilm activity against Pseudomonas aeruginosa clinical isolate 46 assessed as inhibition of biofilm formation at MIC incubated for 24 hrs by crystal violet staining based microtiter plate method. The class given is functional, organism-based. Summed up: as §2
Test [15] has as its system Pseudomonas aeruginosa. Description: Antibiofilm activity against Pseudomonas aeruginosa clinical isolate 99 assessed as inhibition of biofilm formation at MIC incubated for 24 hrs by crystal violet staining based microtiter plate method. The test is classed as functional, organism-based. Summed up: as §2
For test [16], the system named is Pseudomonas aeruginosa. Kind of test: Antibiofilm activity against Pseudomonas aeruginosa clinical isolate 59 assessed as inhibition of biofilm formation at MIC incubated for 24 hrs by crystal violet staining based microtiter plate method. The test is classed as functional. Summed up:
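In BM2, bacteria at 1 × 10^6 CFU/mL were incubated with 2-fold serial peptide dilutions for 24 h at 37 °C without agitation. Unattached cells were washed off, and the remaining biofilm was stained with 0.1% crystal violet and read at OD590. Blanks had no bacteria. Biomass is given as % of untreated biofilm; at least three biological repeats.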

Test [17] has as its system Pseudomonas aeruginosa. Kind of test: Antibiofilm activity against Pseudomonas aeruginosa clinical isolate 995 assessed as inhibition of biofilm formation at MIC incubated for 24 hrs by crystal violet staining based microtiter plate method. The test is classed as functional, organism-based. A digest of the protocol: as §2
Test [18] relates to Pseudomonas aeruginosa. Description: Antibiofilm activity against Pseudomonas aeruginosa clinical isolate 52 assessed as inhibition of biofilm formation at 1.56 uM incubated for 24 hrs by crystal violet staining based microtiter plate method. The test is classed as functional, organism-based. Summed up:
as §2

In test [19] the test system is Pseudomonas aeruginosa. Kind of test: Antibiofilm activity against Pseudomonas aeruginosa clinical isolate 99 assessed as inhibition of biofilm formation at 1.56 uM incubated for 24 hrs by crystal violet staining based microtiter plate method. The test is classed as functional, organism-based. A digest of the protocol: as §2
Test [20] concerns Pseudomonas aeruginosa. Description: Antibiofilm activity against Pseudomonas aeruginosa clinical isolate 29 assessed as inhibition of biofilm formation at 1.56 uM incubated for 24 hrs by crystal violet staining based microtiter plate method. The test is classed as functional, organism-based. A digest of the protocol:
as §2

Test [21] concerns Pseudomonas aeruginosa. Kind of test: Antibiofilm activity against Pseudomonas aeruginosa clinical isolate 53 assessed as inhibition of biofilm formation at 1.56 uM incubated for 24 hrs by crystal violet staining based microtiter plate method. The test is classed as functional, organism-based. A digest of the protocol:
as §2

The subject of test [22] is Pseudomonas aeruginosa. Description: Induction of biofilm degradation of Pseudomonas aeruginosa clinical isolate 59 at 12.5 uM incubated for 1 hr by crystal violet staining analysis.
For test [23], the system named is Pseudomonas aeruginosa. Description: Antibiofilm activity against Pseudomonas aeruginosa clinical isolate 995 assessed as inhibition of biofilm formation at 1.56 uM incubated for 24 hrs by crystal violet staining based microtiter plate method. The class given is functional, organism-based. Summed up:
as §2

Test [24] has as its system Pseudomonas aeruginosa. Description: Antibiofilm activity against Pseudomonas aeruginosa clinical isolate 82 in artificial sputum medium at 50 uM incubated for 24 hrs by resazurin staining based microtiter plate method. The test is classed as functional, organism-based. A digest of the protocol:
(§3)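 Washed overnight culture set to OD ~0.05 in BM2, diluted 1:100 into artificial sputum medium (pH 6.9) in 24-well plates. Grown 3 days aerobically at 37 °C with agitation. Peptides (12.5–100 μM) added for 24 h with agitation. Biofilm disrupted by cellulase for 1 h at 37 °C. Resazurin 0.02% for 1–2 h, fluorescence ex 530/em 590 nm; viability as % of untreated wells.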

The subject of test [25] is Pseudomonas aeruginosa. Description: Antibiofilm activity against Pseudomonas aeruginosa clinical isolate 24 in artificial sputum medium at 100 uM incubated for 24 hrs by resazurin staining based microtiter plate method. The class given is functional, organism-based. Summed up: as §3
For test [26], the system named is Pseudomonas aeruginosa. Description: Antibiofilm activity against Pseudomonas aeruginosa PAO1 in artificial sputum medium at 25 uM incubated for 24 hrs by resazurin staining based microtiter plate method relative to control. The test is classed as functional. A digest of the protocol:
as §3

In test [27] the test system is Pseudomonas aeruginosa. Kind of test: Antibiofilm activity against Pseudomonas aeruginosa clinical isolate 24 in artificial sputum medium at 50 uM incubated for 24 hrs by resazurin staining based microtiter plate method. The class given is functional, organism-based. Summed up:
as §3

Test [28] deals with Pseudomonas aeruginosa. Kind of test: Antibiofilm activity against Pseudomonas aeruginosa assessed as inhibition of biofilm formation at 0.5 times of MIC incubated for 24 hrs by crystal violet staining based microtiter plate method. The test is classed as functional, organism-based. Summed up: as §2
Test [29] deals with Pseudomonas aeruginosa. Description: Antibiofilm activity against Pseudomonas aeruginosa clinical isolate 82 in artificial sputum medium at 100 uM incubated for 24 hrs by resazurin staining based microtiter plate method. The class given is functional, organism-based. Summed up: as §3
In test [30] the test system is Pseudomonas aeruginosa. Kind of test: Antibiofilm activity against Pseudomonas aeruginosa PAO1 assessed as inhibition of biofilm formation at 1.56 uM incubated for 24 hrs by crystal violet staining based microtiter plate method. The test is classed as functional, organism-based.

In the case of `CC(C)C[C@H](NC(=O)[C@H](CC(C)C)NC(=O)[C@H](CC(C)C)NC(=O)[C@H](CC(C)C)NC(=O)[C@H](CC(C)C)NC(=O)[C@H](CC(C)C)NC(=O)[C@H](CC(C)C)NC(=O)[C@H](CC(C)C)NC(=O)[C@H](CC(C)C)NC(=O)[C@H](CCCCN)NC(=O)[C@H](CCCCN)NC(=O)[C@@H](N)CCCCN)C(=O)N[C@@H](CCCCN)C(=O)N[C@@H](CCCCN)C(=O)N[C@@H](CCCCN)C(N)=O`, the result (in the test on Pseudomonas aeruginosa [1]; in test [2]; in the test on Pseudomonas aeruginosa [3]; with Pseudomonas aeruginosa [4]; in the test on Pseudomonas aeruginosa [5]; in the test on Pseudomonas aeruginosa [6]) was Active. Further, the result with Pseudomonas aeruginosa [7], in the test on Pseudomonas aeruginosa [8] and in the test with Pseudomonas aeruginosa [10] was Active. The same compound yielded an Activity in the test on Pseudomonas aeruginosa [9] of 40%.
Take `CC[C@H](C)[C@H](NC(=O)[C@H](CCCCN)NC(=O)[C@H](CCC(=O)O)NC(=O)[C@H](CCCCN)NC(=O)[C@H](CO)NC(=O)[C@H](CCCCN)NC(=O)[C@H](CCCNC(=N)N)NC(=O)[C@H](Cc1ccccc1)NC(=O)[C@H](Cc1ccccc1)NC(=O)[C@H](CC(=O)O)NC(=O)CNC(=O)[C@H](CC(C)C)NC(=O)[C@@H](N)CC(C)C)C(=O)NCC(=O)N[C@@H](CCCCN)C(=O)N[C@@H](CCC(=O)O)C(=O)N[C@@H](Cc1ccccc1)C(=O)N[C@@H](CCCCN)C(=O)N[C@@H](CCCNC(=N)N)C(=O)N[C@H](C(=O)N[C@H](C(=O)N[C@@H](CCC(N)=O)C(=O)N[C@@H](CCCNC(=N)N)C(=O)N[C@H](C(=O)N[C@@H](CCCCN)C(=O)N[C@@H](CC(=O)O)C(=O)N[C@@H](Cc1ccccc1)C(=O)N[C@@H](CC(C)C)C(=O)N[C@@H](CCCNC(=N)N)C(=O)N[C@@H](CC(N)=O)C(=O)N[C@@H](CC(C)C)C(=O)N[C@H](C(=O)N1CCC[C@H]1C(=O)N[C@@H](CCCNC(=N)N)C(=O)N[C@H](C(=O)N[C@@H](CCC(=O)O)C(=O)N[C@@H](CO)C(N)=O)[C@@H](C)O)C(C)C)[C@@H](C)CC)C(C)C)[C@@H](C)CC`: the “fold change (FC)” value in the test with Pseudomonas aeruginosa [11] and in the test on Pseudomonas aeruginosa [13] was less than 20 in each case. For the same compound, the inhibition entry with Pseudomonas aeruginosa [12], in the test on Pseudomonas aeruginosa [14], in the test with Pseudomonas aeruginosa [15] and with Pseudomonas aeruginosa [17] was “Active” throughout. The outcome with Pseudomonas aeruginosa [1], in the test on Pseudomonas aeruginosa [8] and with Pseudomonas aeruginosa [10] was Active. For the same compound, in the test with Pseudomonas aeruginosa [16], the “inhibition (INH)” value is listed as 30%. For the same compound, the Activity with Pseudomonas aeruginosa [9] is 40%.
For the compound `CC(C)C[C@H](NC(=O)[C@H](CC(C)C)NC(=O)[C@H](CCCCN)NC(=O)[C@H](CC(C)C)NC(=O)[C@H](CC(C)C)NC(=O)[C@H](CCCCN)NC(=O)[C@H](CCCCN)NC(=O)[C@H](CC(C)C)NC(=O)[C@H](CC(C)C)NC(=O)[C@H](CCCCN)NC(=O)[C@H](CCCCN)NC(=O)[C@H](CC(C)C)NC(=O)[C@H](CC(C)C)NC(=O)[C@H](CCCCN)NC(=O)[C@@H](N)CC(C)C)C(N)=O`, the “fold change (FC)” value with Pseudomonas aeruginosa [11] and in the test with Pseudomonas aeruginosa [13] was less than 20 in each case. For the same compound, the inhibition result with Pseudomonas aeruginosa [18], with Pseudomonas aeruginosa [19], in the test on Pseudomonas aeruginosa [12], in the test on Pseudomonas aeruginosa [20], in the test with Pseudomonas aeruginosa [21] and in the test on Pseudomonas aeruginosa [23] was “Active” throughout. The inhibition result with Pseudomonas aeruginosa [14], in the test with Pseudomonas aeruginosa [15], in the test on Pseudomonas aeruginosa [17], in the test on Pseudomonas aeruginosa [28] and with Pseudomonas aeruginosa [30] was “Active” throughout. For the same compound, the outcome (in test [2]; with Pseudomonas aeruginosa [22]; in the test with Pseudomonas aeruginosa [24]; in the test on Pseudomonas aeruginosa [25]; with Pseudomonas aeruginosa [27]; in the test on Pseudomonas aeruginosa [29]) was Active. For the same compound, the Activity with Pseudomonas aeruginosa [26] came out at 66.7%.
